Reference: ChEMBL document CHEMBL1671677, “Role of AbeS, a novel efflux pump of the SMR family of transporters, in resistance to antimicrobial agents in Acinetobacter baumannii” (2009)
Values after ≈ are worked out from the molar mass of the structure shown. Active and inactive are the calls of the source.

How the values were obtained:
Acinetobacter baumannii [1] = assay: Antibacterial activity against abeS-deficient Acinetobacter baumannii AC0037 by CLSI broth microdilution method; type: functional
[2] = biological target: T1, QacEdelta1 SMR family efflux pump (Acinetobacter baumannii) (UniProt Q2FD83); assay: Inhibition of Acinetobacter baumannii abeS expressed in Escherichia coli KAM32 assessed as decrease in increase in bromide accumulation
T1 sequence (whole entry): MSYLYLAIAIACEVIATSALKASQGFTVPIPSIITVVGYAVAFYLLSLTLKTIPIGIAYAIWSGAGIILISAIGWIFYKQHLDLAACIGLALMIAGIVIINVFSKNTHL
In short: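 EtBr accumulation in E. coli KAM32 (lacks AcrAB, YdhE) carrying pUC18 or pVBS1 (abeS). CCCP, a proton motive force uncoupler, added to 25 μg/ml final after 20 min with substrate. Cells lysed; supernatant fluorescence read at excitation 530 nm, emission 600 nm. Relative fluorescence taken as accumulated EtBr. Mean plus SD of three independent experiments.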

Escherichia coli [3] = assay: Antibacterial activity against Escherichia coli KAM32 harboring recombinant plasmid pVBS1 encoding Acinetobacter baumannii abeS gene by CLSI broth microdilution method; type: functional
Acinetobacter baumannii [4] = assay: Antibacterial activity against Acinetobacter baumannii AC0037 by CLSI broth microdilution method; type: functional
Escherichia coli [5] = assay: Antibacterial activity against Escherichia coli KAM32 harboring plasmid pUC18 by CLSI broth microdilution method; type: functional
Escherichia coli [6] = assay: Ratio of MIC for Escherichia coli KAM32 harboring recombinant plasmid pVBS1 encoding Acinetobacter baumannii abeS gene to MIC for Escherichia coli KAM32 harboring plasmid pUC18
Acinetobacter baumannii [7] = assay: Antibacterial activity against abeS sigma abeS-deficient Acinetobacter baumannii AC0037 by CLSI broth microdilution method; type: functional
Acinetobacter baumannii [8] = assay: Ratio of MIC for Acinetobacter baumannii AC0037 to MIC for abeS-deficient Acinetobacter baumannii AC0037; type: functional
In short: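 MICs were determined by broth dilution and interpreted per CLSI criteria for the parental A. baumannii AC0037 and its abeS null mutant. The mutant was made by electroporating a plasmid carrying abeS disrupted by a kanamycin-resistance cassette, for double homologous recombination, and selected on 50 μg/ml kanamycin plus 80 μg/ml ticarcillin. The ratio is the parental MIC over the mutant MIC.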

Escherichia coli [9] = assay: Antibacterial activity against Escherichia coli KAM32 harboring recombinant plasmid pVBS1 encoding Acinetobacter baumannii abeS gene by CLSI broth microdilution method in presence of 25 ug/ml efflux pump inhibitor CCCP; type: functional
Escherichia coli [10] = assay: Antibacterial activity against Escherichia coli KAM32 harboring plasmid pUC18 by CLSI broth microdilution method in presence of 25 ug/ml efflux pump inhibitor CCCP; type: functional

SMILES | Activity (Acinetobacter baumannii [1]) | inhibition [2] | MIC (Escherichia coli [3]) | MIC (Acinetobacter baumannii [4]) | MIC (Escherichia coli [5]) | Ratio (Escherichia coli [6]) | MIC (Acinetobacter baumannii [7]) | Ratio (Acinetobacter baumannii [8]) | MIC (Acinetobacter baumannii [1]) | MIC (Escherichia coli [9]) | MIC (Escherichia coli [10])
CC(C)(O/N=C(\C(=O)N[C@@H]1C(=O)N2C(C(=O)[O-])=C(C[n+]3ccccc3)CS[C@H]12)c1csc(N)n1)C(=O)O | inactive |  |  |  |  |  |  |  |  |  | 
C[C@@H](O)[C@H]1C(=O)N2C(C(=O)O)=C(SCCNC=N)C[C@H]12 | inactive |  |  |  |  |  |  |  |  |  | 
C[C@@H](O)[C@H]1C(=O)N2C(C(=O)O)=C(S[C@@H]3CN[C@H](C(=O)N(C)C)C3)[C@H](C)[C@H]12 | inactive |  |  |  |  |  |  |  |  |  | 
N#CC(C#N)=NNc1cccc(Cl)c1 |  | Active |  |  |  |  |  |  |  |  | 
CN(C)c1ccc2cc3ccc(N(C)C)cc3nc2c1 [ACRIDINE ORANGE] |  |  | 80 µg/mL | 200 µg/mL (≈ 754 µM) | 16 µg/mL (≈ 60.3 µM) | 5 | 125 µg/mL (≈ 471 µM) | 4 | 50 µg/mL (≈ 188 µM) |  | 
NCC[C@H](O)C(=O)N[C@@H]1C[C@H](N)[C@@H](O[C@H]2O[C@H](CN)[C@@H](O)[C@H](O)[C@H]2O)[C@H](O)[C@H]1O[C@H]1O[C@H](CO)[C@@H](O)[C@H](N)[C@H]1O [AMIKACIN] |  |  | 2 µg/mL | 256 µg/mL (≈ 437 µM) | 1 µg/mL (≈ 1.71 µM) | 2 | 256 µg/mL (≈ 437 µM) | 1 | 256 µg/mL (≈ 437 µM) | 0.15 µg/mL | 0.15 µg/mL
CCBr [BROMOETHANE] |  |  | 8 µg/mL | 1020 µg/mL (≈ 9400 µM) | 2 µg/mL (≈ 18.4 µM) | 4 | > 512 µg/mL | 8 | 128 µg/mL (≈ 1170 µM) |  | 
O=C(N[C@H](CO)[C@H](O)c1ccc([N+](=O)[O-])cc1)C(Cl)Cl [CHLORAMPHENICOL] |  |  | 0.2 µg/mL | 256 µg/mL (≈ 792 µM) | 0.2 µg/mL (≈ 0.619 µM) | 1 | 128 µg/mL (≈ 396 µM) | 4 | 64 µg/mL (≈ 198 µM) |  | 
N=C(NCCCCCCNC(=N)NC(=N)Nc1ccc(Cl)cc1)NC(=N)Nc1ccc(Cl)cc1 [CHLORHEXIDINE] |  |  | 4 µg/mL | 32 µg/mL (≈ 63.3 µM) | 2 µg/mL (≈ 3.96 µM) | 2 | 32 µg/mL (≈ 63.3 µM) | 2 | 16 µg/mL (≈ 31.7 µM) |  | 
N=C(N)c1ccc(-c2cc3ccc(C(=N)N)cc3[nH]2)cc1 [DAPI] |  |  | 2 µg/mL | 2 µg/mL (≈ 7.21 µM) | 0.5 µg/mL (≈ 1.8 µM) | 4 | 2 µg/mL (≈ 7.21 µM) | 4 | 0.5 µg/mL (≈ 1.8 µM) |  | 
C[C@H](CCC(=O)O)[C@H]1CC[C@H]2[C@@H]3CC[C@@H]4C[C@H](O)CC[C@]4(C)[C@H]3C[C@H](O)[C@]12C [DEOXYCHOLIC ACID] |  |  | 3120 µg/mL | > 2050 µg/mL | 125 µg/mL (≈ 318 µM) | 25 | 512 µg/mL (≈ 1300 µM) | >16 | 128 µg/mL (≈ 326 µM) | 5 µg/mL | < 0.25 µg/mL
CC[C@H]1OC(=O)[C@H](C)[C@@H](O[C@H]2C[C@@](C)(OC)[C@@H](O)[C@H](C)O2)[C@H](C)[C@@H](O[C@@H]2O[C@H](C)C[C@H](N(C)C)[C@H]2O)[C@](C)(O)C[C@@H](C)C(=O)[C@H](C)[C@@H](O)[C@]1(C)O [ERYTHROMYCIN] |  |  | 24 µg/mL | 64 µg/mL (≈ 87.2 µM) | 4 µg/mL (≈ 5.45 µM) | 6 | 32 µg/mL (≈ 43.6 µM) | 8 | 8 µg/mL (≈ 10.9 µM) | 0.25 µg/mL | < 0.05 µg/mL
CCn1cc(C(=O)O)c(=O)c2ccc(C)nc21 [NALIDIXIC ACID] |  |  | 1 µg/mL | 256 µg/mL (≈ 1100 µM) | 1 µg/mL (≈ 4.31 µM) | 1 | 256 µg/mL (≈ 1100 µM) | 2 | 128 µg/mL (≈ 551 µM) |  | 
CCn1cc(C(=O)O)c(=O)c2cc(F)c(N3CCNCC3)cc21 [NORFLOXACIN] |  |  | 0.12 µg/mL | 512 µg/mL (≈ 1600 µM) | 0.06 µg/mL (≈ 0.188 µM) | 2 | > 128 µg/mL | 2 | 256 µg/mL (≈ 802 µM) | 0.001 µg/mL | 0.001 µg/mL
CO[C@@H]1[C@@H](OC(N)=O)[C@@H](O)[C@H](Oc2ccc3c(O)c(NC(=O)c4ccc(O)c(CC=C(C)C)c4)c(=O)oc3c2C)OC1(C)C [NOVOBIOCIN] |  |  | 20 µg/mL | 120 µg/mL (≈ 196 µM) | 4 µg/mL (≈ 6.53 µM) | 5 | 84 µg/mL (≈ 137 µM) | 3 | 40 µg/mL (≈ 65.3 µM) | < 0.5 µg/mL | < 0.5 µg/mL
C[n+]1ccc(-c2cc[n+](C)cc2)cc1.[Cl-].[Cl-] [PARAQUAT DICHLORIDE] |  |  | 128 µg/mL | 800 µg/mL | 64 µg/mL | 2 | 800 µg/mL | 2 | 400 µg/mL | < 2.5 µg/mL | < 2.5 µg/mL
COC(=O)c1ccccc1-c1c2ccc(=N)cc-2oc2cc(N)ccc12.Cl [RHODAMINE123] |  |  | 32 µg/mL | 128 µg/mL | 8 µg/mL | 4 | 128 µg/mL | 2 | 64 µg/mL |  | 
CO[C@H]1/C=C/O[C@@]2(C)Oc3c(C)c(O)c4c(O)c(c(/C=N/N5CCN(C)CC5)c(O)c4c3C2=O)NC(=O)/C(C)=C\C=C\[C@H](C)[C@H](O)[C@@H](C)[C@@H](O)[C@@H](C)[C@H](OC(C)=O)[C@@H]1C [RIFAMPIN] |  |  |  | 2 µg/mL (≈ 2.43 µM) |  |  | 2 µg/mL (≈ 2.43 µM) |  | 2 µg/mL (≈ 2.43 µM) |  | 
CCCCCCCCCCCCOS(=O)(=O)[O-].[Na+] [SODIUM LAURYL SULFATE] |  |  | 800 µg/mL | > 256 µg/mL | 50 µg/mL | 16 | 128 µg/mL | >16 | 16 µg/mL | < 5 µg/mL | < 5 µg/mL
CN(C)[C@@H]1C(O)=C(C(N)=O)C(=O)[C@@]2(O)C(O)=C3C(=O)c4c(O)cccc4[C@@](C)(O)[C@H]3C[C@@H]12 [TETRACYCLINE] |  |  | 1 µg/mL | 64 µg/mL (≈ 144 µM) | 0.5 µg/mL (≈ 1.13 µM) | 2 | 64 µg/mL (≈ 144 µM) | 1 | 64 µg/mL (≈ 144 µM) |  | 
[Cl-].c1ccc([P+](c2ccccc2)(c2ccccc2)c2ccccc2)cc1 [TETRAPHENYLPHOSPHONIUM CHLORIDE] |  |  | 16 µg/mL | 1500 µg/mL | 8 µg/mL | 2 | > 500 µg/mL | 5 | 300 µg/mL | 0.25 µg/mL | 0.25 µg/mL
COc1cc(Cc2cnc(N)nc2N)cc(OC)c1OC [TRIMETHOPRIM] |  |  | 0.2 µg/mL | 64 µg/mL (≈ 220 µM) | 0.125 µg/mL (≈ 0.431 µM) | 2 | 64 µg/mL (≈ 220 µM) | 1 | 64 µg/mL (≈ 220 µM) |  | 
